Calls of active or inactive are those of the source. The calls are words filed in the database; no cut-off is given here.
Experiments:
[1] = test system: NCI-H23; assay: Antiproliferative activity against human NCI-H23 cells after 72 hrs by sulforhodamine B assay; type: functional, cell-based; conditions: NCI-H23, 72 h
How it was run: (§1)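 Cells seeded and exposed in triplicate to graded compound concentrations for 72 h. Suspension cells read by MTT conversion to coloured product; adherent cells read by sulforhodamine B. IC50 (50% growth inhibition versus untreated control) derived by the Logit method.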

[2] = target: T1, DNA topoisomerase 2-alpha (Homo sapiens, UniProt P11388); assay: Inhibition of human topoisomerase 2alpha-mediated relaxation of pBR322 at 25 uM
T1 sequence (P11388 whole entry): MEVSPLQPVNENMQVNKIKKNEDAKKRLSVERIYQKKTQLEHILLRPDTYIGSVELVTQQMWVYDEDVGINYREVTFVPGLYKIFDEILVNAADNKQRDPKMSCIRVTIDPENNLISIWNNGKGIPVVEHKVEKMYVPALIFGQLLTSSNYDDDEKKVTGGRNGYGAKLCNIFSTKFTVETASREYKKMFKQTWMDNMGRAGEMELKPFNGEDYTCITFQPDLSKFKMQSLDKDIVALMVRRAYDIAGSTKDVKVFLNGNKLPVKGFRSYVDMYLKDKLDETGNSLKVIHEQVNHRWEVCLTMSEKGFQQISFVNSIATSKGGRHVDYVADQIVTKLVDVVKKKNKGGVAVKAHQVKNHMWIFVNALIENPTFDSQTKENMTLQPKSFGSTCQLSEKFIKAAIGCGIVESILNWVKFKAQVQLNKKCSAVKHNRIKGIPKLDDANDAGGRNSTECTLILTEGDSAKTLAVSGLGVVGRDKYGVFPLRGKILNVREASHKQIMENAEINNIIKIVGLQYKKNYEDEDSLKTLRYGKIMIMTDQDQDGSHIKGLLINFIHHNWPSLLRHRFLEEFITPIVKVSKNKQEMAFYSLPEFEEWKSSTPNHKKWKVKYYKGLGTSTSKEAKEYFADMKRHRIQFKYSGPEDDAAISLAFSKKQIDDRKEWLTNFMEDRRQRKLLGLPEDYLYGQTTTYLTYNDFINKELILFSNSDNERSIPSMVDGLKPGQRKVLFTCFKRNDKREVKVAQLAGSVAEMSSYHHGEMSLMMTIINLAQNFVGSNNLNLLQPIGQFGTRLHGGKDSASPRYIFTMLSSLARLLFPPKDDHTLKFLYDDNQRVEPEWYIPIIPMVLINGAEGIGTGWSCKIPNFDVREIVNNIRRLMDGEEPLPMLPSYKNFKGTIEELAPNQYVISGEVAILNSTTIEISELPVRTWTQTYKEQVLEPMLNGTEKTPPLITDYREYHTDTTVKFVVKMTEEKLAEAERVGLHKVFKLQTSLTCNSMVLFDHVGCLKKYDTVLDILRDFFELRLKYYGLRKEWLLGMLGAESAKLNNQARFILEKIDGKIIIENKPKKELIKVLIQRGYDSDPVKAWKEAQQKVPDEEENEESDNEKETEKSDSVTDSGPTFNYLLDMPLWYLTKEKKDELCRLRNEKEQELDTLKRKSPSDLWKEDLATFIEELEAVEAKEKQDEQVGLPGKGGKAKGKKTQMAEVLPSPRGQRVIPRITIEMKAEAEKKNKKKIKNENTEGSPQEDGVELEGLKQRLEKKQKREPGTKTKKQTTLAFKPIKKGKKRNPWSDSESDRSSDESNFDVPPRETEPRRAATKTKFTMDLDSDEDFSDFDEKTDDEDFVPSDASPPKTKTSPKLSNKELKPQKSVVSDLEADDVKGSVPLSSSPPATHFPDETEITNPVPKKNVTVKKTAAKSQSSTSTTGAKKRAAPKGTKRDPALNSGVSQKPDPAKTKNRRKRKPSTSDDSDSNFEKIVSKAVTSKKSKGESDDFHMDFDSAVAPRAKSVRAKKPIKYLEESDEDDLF

[3] = test system: HL-60; assay: Antiproliferative activity against human HL60 cells after 72 hrs by sulforhodamine B assay; type: functional, cell-based; conditions: HL-60, 72 h, in the assay text read “MTT assay” for “sulforhodamine B assay”; how it was run: as §1
[4] = test system: Nucleic Acid; assay: Inhibition of Fenton's reaction mediated DNA strand break in Escherichia coli pBR322 by gel electrophoresis; type: nucleic-acid assay
How it was run: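 pBR322 (0.2 μg) incubated 30 min at room temperature in 13 mM Hepes pH 7.2 with 1 mM H2O2 and 10 μM FeSO4 plus compound. Run on 1% agarose containing 0.1 μg/mL ethidium bromide at 90 V for 60 min. Bands quantified; % supercoiled = 1.4SC/(L+OC+1.4SC)×100.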

[5] = target: T1, DNA topoisomerase 2-alpha; assay: Inhibition of topoisomerase-2 alpha in human HL60/MX2 cells assessed as antagonization of enzyme-DNA cleavage complex at 100 uM; type: cell-based
[6] = Antiproliferative activity against human K562/A02 cells after 72 hrs by sulforhodamine B assay; type: functional, cell-based; conditions: K562/A02, 72 h, in the assay text read “MTT assay” for “sulforhodamine B assay”; how it was run: as §1
[7] = test system: HT-29; assay: Antiproliferative activity against human HT-29 cells after 72 hrs by sulforhodamine B assay; type: functional, cell-based; conditions: HT-29, 72 h; how it was run: as §1
[8] = target: T1, DNA topoisomerase 2-alpha; assay: Inhibition of topoisomerase-2 alpha in human HT-29 cells assessed as reversal of etoposide-mediated DNA double strand break measured as phosphorylated histone2A level at 100 uM by immunostaining; type: cell-based
[9] = Antiproliferative activity against human KB/VCR cells after 72 hrs by sulforhodamine B assay; type: functional, cell-based; how it was run: as §1
[10] = test system: MKN-28; assay: Antiproliferative activity against human MKN28 cells after 72 hrs by sulforhodamine B assay; type: functional, cell-based; conditions: MKN-28, 72 h; how it was run: as §1
[11] = test system: Bel-7402; assay: Antiproliferative activity against human Bel7402 cells after 72 hrs by sulforhodamine B assay; type: functional, cell-based; conditions: Bel-7402, 72 h; how it was run: as §1
[12] = target: T1, DNA topoisomerase 2-alpha; assay: Inhibition of topoisomerase-2 alpha in human HL60/MX2 cells assessed as antagonization of etoposide-mediated enzyme-DNA cleavage complex at 100 uM; type: cell-based
[13] = target: T2, DNA topoisomerase 1 (Homo sapiens) (UniProt P11387); assay: Inhibition of human topoisomerase 1-mediated relaxation of pBR322 up to 125 uM
T2 sequence (whole entry): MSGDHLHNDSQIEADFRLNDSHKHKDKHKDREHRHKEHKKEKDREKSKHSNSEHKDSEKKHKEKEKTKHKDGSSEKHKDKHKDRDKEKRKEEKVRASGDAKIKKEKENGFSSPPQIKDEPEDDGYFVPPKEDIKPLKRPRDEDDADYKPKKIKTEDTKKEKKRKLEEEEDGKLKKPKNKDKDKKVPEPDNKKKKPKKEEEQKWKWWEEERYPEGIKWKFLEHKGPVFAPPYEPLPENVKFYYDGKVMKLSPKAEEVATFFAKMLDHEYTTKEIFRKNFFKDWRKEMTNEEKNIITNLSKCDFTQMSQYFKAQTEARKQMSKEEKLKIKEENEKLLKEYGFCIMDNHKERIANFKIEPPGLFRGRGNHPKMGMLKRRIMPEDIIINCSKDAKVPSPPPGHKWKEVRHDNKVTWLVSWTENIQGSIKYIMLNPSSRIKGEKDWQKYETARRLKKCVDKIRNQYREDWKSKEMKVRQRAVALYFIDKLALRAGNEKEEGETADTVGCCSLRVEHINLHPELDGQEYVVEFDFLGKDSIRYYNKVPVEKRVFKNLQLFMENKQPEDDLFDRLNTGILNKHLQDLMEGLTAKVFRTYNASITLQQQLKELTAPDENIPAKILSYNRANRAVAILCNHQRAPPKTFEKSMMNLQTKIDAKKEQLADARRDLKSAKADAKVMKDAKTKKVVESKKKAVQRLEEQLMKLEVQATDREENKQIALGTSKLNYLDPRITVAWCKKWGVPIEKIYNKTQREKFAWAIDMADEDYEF

[14] = test system: A-375; assay: Antiproliferative activity against human A375 cells after 72 hrs by sulforhodamine B assay; type: functional, cell-based; conditions: A-375, 72 h; how it was run: as §1
[15] = test system: CCRF S-180; assay: Antitumor activity against mouse S180 cells transplanted in Kunming mouse assessed as inhibition of tumor growth at 12.5 mg/kg/day, ip for 7 days; type: functional; conditions: CCRF S-180, ip, 168 h, route intraperitoneal
How it was run: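 Female Kunming mice, 7 weeks old, 18-22 g, inoculated sc in the right armpit with S-180 sarcoma. Dosing began the next day, ip daily for 7 days; normal saline given iv as control. Tumours excised and weighed after treatment. Inhibitory rate (%) = (mean control tumour weight − mean treated tumour weight)/mean control tumour weight × 100.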

[16] = target: T1, DNA topoisomerase 2-alpha; assay: Inhibition of human topoisomerase 2alpha-mediated relaxation of pBR322
[17] = target: T2, DNA topoisomerase 1 (Homo sapiens); assay: Inhibition of human topoisomerase 1-mediated relaxation of pBR322 at 100 uM
[18] = test system: HT-29; assay: Cell cycle arrest in human HT-29 cells pretreated with aphidicolin for 1 hr assessed as accumulation at G1/S phase after 24 hrs by flow cytometry in presence of nocdazole; type: functional, cell-based
How it was run: (§2)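 HT-29 cells stained with propidium iodide; cell-cycle distribution determined by flow cytometry.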

[19] = test system: KB; assay: Antiproliferative activity against human KB cells after 72 hrs by sulforhodamine B assay; type: functional, cell-based; how it was run: as §1
[20] = test system: MDA-MB-231; assay: Antiproliferative activity against human MDA-MB-231 cells after 72 hrs by sulforhodamine B assay; type: functional, cell-based; conditions: MDA-MB-231, 72 h; how it was run: as §1
[21] = test system: HT-29; assay: Cell cycle arrest in nocodazole pretreated human HT-29 cells assessed as accumulation at M phase at 1 uM after 24 hrs; type: functional, cell-based; how it was run: as §2
[22] = test system: A549; assay: Antiproliferative activity against human A549 cells after 72 hrs by sulforhodamine B assay; type: functional, cell-based; conditions: A549, 72 h; how it was run: as §1
[23] = target: T1, DNA topoisomerase 2-alpha; assay: Inhibition of topoisomerase 2alpha assessed as antagonization of etoposide-mediated prestrand passage DNA cleavage in absence of ATP
[24] = target: T2, DNA topoisomerase 1 (Homo sapiens); assay: Inhibition of topoisomerase 1-mediated unwinding of supercoiled DNA assessed as DNA intercalation
[25] = test system: HT-29; assay: Inhibition of DNA synthesis in human HT-29 cells measured at 0.25 to 1 uM by BrdU incorporation assay; type: functional, cell-based
How it was run: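 HT-29 cells; DNA synthesis measured by BrdU incorporation with flow detection.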

[26] = target: T1, DNA topoisomerase 2-alpha; assay: Inhibition of topoisomerase-2 alpha in human HT-29 cells assessed as reversal of etoposide-mediated DNA double strand break measured as phosphorylated histone2A level at 30 uM by immunostaining; type: cell-based
[27] = test system: MKN-45; assay: Antiproliferative activity against human MKN45 cells after 72 hrs by sulforhodamine B assay; type: functional, cell-based; conditions: MKN-45, 72 h; how it was run: as §1
[28] = test system: HT-29; assay: Cell cycle arrest in human HT-29 cells assessed as accumulation at G1 phase at 0.5 to 1 uM after 24 hrs by flow cytometry; type: functional, cell-based; how it was run: as §2

- IC50 [1]: 80 nM
- inhibition [2]: inactive
- IC50 [3]: 50 nM
- inhibition [4]: Dose-dependent effect
- inhibition [5]: inactive
- IC50 [7]: 20 nM
- inhibition [8]: Active
- IC50 [10]: 170 nM
- IC50 [11]: 180 nM
- inhibition [12]: Active
- inhibition [13]: inactive
- IC50 [14]: 20 nM
- inhibition [16]: Dose-dependent effect
- inhibition [17]: Active
- IC50 [19]: 770 nM
- IC50 [20]: 20 nM
- IC50 [22]: 450 nM
- inhibition [23]: inactive
- inhibition [24]: inactive
- inhibition [26]: Active
- IC50 [27]: 830 nM
Compound: CN(C)C(=S)N/N=C/c1ccc2ccccc2n1
- IC50 [6]: 60 nM
- IC50 [9]: 300 nM
- inhibition in vivo at 12.5 mg/kg/day [15]: 17.6%
- Activity [18]: inactive
- Activity [21]: Active
- inhibition [25]: Dose-dependent effect
- Activity [28]: Active
